Assay: Toxicity liver stage against HepG2, at 10uM
Format: cell-based
Design: test concentration 10 uM, cell line HepG2-A16-CD81EGFP
Settings: human, HepG2-A16-CD81EGFP cells; read-out: INHIBITION
Procedure, shortened: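 Uninfected HepG2-A16-CD81EGFP cells, 3 × 10^3 per well, 1536-well, plated on prespotted compound at 10 μM final, parasite-free screening media added to match infected plates; puromycin 10 μM positive, DMSO 0.5% negative; run in parallel with 48 h PbLuc assay at 37 °C, 5% CO2; viability by CellTiter-Glo luminescence, normalized to controls.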

Row | Compound | cytotoxicity at 10 µM
1 | CCO[C@H]1CC[C@H]2[C@H]1OCCN2CCOCc1ccccc1 | -111%
2 | O=C(NC[C@H]1OC[C@@H](NCc2ccccc2)[C@@H]1O)Nc1ccc(F)cc1 | -10.8%
3 | CC(=O)Nc1nc(C)c(S(=O)(=O)NCCc2ccccn2)s1 | -5%
4 | CN(C)c1ccc(C(=O)NCCCNc2ccc(C(F)(F)F)cn2)cc1 | -7.66%
5 | CCOc1ncccc1NC(=O)N1CCCCCC1 | -6.36%
6 | COCc1nc(C(=O)N2CCN(c3nccc(OC)n3)CC2)cs1 | -7.68%
7 | Cc1cc(C2CCCN(C(=O)COc3ccc(F)cc3F)C2)n[nH]1 (stereo not given) | 5.93%
8 | COc1ccc(CN(Cc2ccco2)Cc2[nH]cnc2C)c(OC)c1 | -1.57%
9 | Cn1cc(Br)c(=O)c(NS(=O)(=O)c2cc(F)ccc2Cl)c1 | -11%
10 | O=C1NC(c2cnc(C3CCC3)s2)Nc2ncccc21 (stereo not given) | 0.992%
11 | Cc1csc([C@@H]2C[C@@H]3CCN(Cc4cnn(C)c4)C[C@H]3O2)n1 | -4.87%
12 | CCn1ccnc1CN1CCN(c2ncnc3ccsc23)CC1 | 5.39%
13 | Cc1ccc(C(=O)N2C[C@H]3CCCC(OCc4cccnc4)[C@H]3C2)cn1 (stereo not given in full) | 4.93%
14 | O=C(COc1coc(CN2CCCCC2)cc1=O)c1ccc(Cl)cc1 | 3.13%
15 | O=C1CSC(c2ccsc2)c2c(n(C3CCCC3)[nH]c2=O)N1 (stereo not given) | -11.6%
16 | CCN(CCn1cccn1)Cc1nc(-c2ccccc2F)oc1C | 1.04%
17 | Cc1noc(C)c1CN1CC[C@H]2OCC[C@@]2(C(=O)NCC2CC2)C1 | -77.2%
18 | Cc1cnn(CC2CCCN2C(=O)Cc2n[nH]c3ccccc23)c1 (stereo not given) | -9.16%
19 | CCc1n[nH]c(SCC(=O)N2CCc3[nH]nc(C4CCC4)c3C2)n1 | -12.1%
20 | Cc1ccc(C(C(=O)NCc2cc(C)[nH]n2)N(C)C)cc1 (stereo not given) | -0.671%
21 | Cc1ccc(CN2CCN(C(=O)c3ccc(Br)o3)CC2)cc1 | 1.16%
22 | CCC(=O)N1CCC2(CC1)C(=O)N(Cc1cccnc1)CCN2C | 2.17%
23 | O=C(C1CC(=O)N(c2n[nH]c3cc(Br)ccc23)C1)N1CCOCC1 (stereo not given) | -3.27%
24 | COc1cc(CNC(=O)Nc2nnc(C(C)C)s2)ccn1 | -8.24%
25 | CCN1CCc2[nH]cnc2C12CCN(Cc1ccc3nsnc3c1)CC2 | 3.72%
26 | CN(C)S(=O)(=O)N1CCC2(COCc3cnc(NCC4CC4)nc32)C1 (stereo not given) | 7.66%
27 | Cc1ccc(-n2nnc(C(=O)NCC(F)(F)F)c2C2CC2)cc1 | -6.94%

Row | Compound | cytotoxicity at 10 µM
28 | Cc1ncsc1CCN(C)Cc1cc2n(n1)CCN(Cc1ncc[nH]1)C2 | -22.2%
29 | COc1cccc(CN(C)C(=O)CN2CCN(CCO)CC2)c1 | 12.3%
30 | CN1CCN(c2cccc(Cl)c2CNCCS(C)(=O)=O)CC1 | -0.641%
31 | O=C(Nc1cc(CSCCO)ccn1)c1cc2ccccc2[nH]1 | 17.3%
32 | CN1CCS(=O)(=O)[C@@H]2CCN(C(=O)CC(C)(C)C)CC[C@@H]21 | 1.2%
33 | CN(C)C(CNC(=O)NCCOc1ccccc1)c1ccco1 (stereo not given) | -6.2%
34 | COCc1cc(O)nc(C2CCCN(Cc3cccc(OC)c3)C2)n1 (stereo not given) | 4.97%
35 | COc1ccc(CCCC(=O)N2CCCC(n3cncn3)C2)cc1 (stereo not given) | -6.96%
36 | CCc1cc(C(=O)N2CCCC2c2nc(C)c(CC)c(O)n2)on1 (stereo not given) | -14.2%
37 | Fc1cnc(N2CC[C@@H]3O[C@@H](COCc4ccccn4)CC[C@@H]32)nc1 | 1.9%
38 | CCOCc1cncc2c1CCN(S(=O)(=O)c1cccc(C)c1)C2 | 13.6%
39 | CN(C)CCNc1ccc(-c2nc(COc3ccccc3)no2)cn1 | 10.2%
40 | CCOc1ccccc1CNCC1CCN(CC(C)O)CC1 (stereo not given) | -9.04%
41 | CCn1c(N)nc2cc(C(=O)N3CC(c4ccccn4)C3)cnc21 | -14.8%
42 | Cc1nnc(CCNC(=O)C2CC(=O)N(C(C)(C)C)C2)s1 (stereo not given) | -3.27%
43 | O=C(NCC(F)(F)F)c1ccc(-n2cccn2)nn1 | -8.35%
44 | O=C(NCC(O)c1cccs1)c1cccc(Cl)c1 (stereo not given) | -17.8%
45 | c1ccc2c(c1)C(NC1CCCC1)CC21CCNCC1 (stereo not given) | -120%
46 | Cc1ccc(N2CC[C@@H]3CN(Cc4c[nH]cn4)C[C@@H]3C2)nn1 | 7.43%
47 | COc1ccc(N)c(N2CCN(C(C)=O)CC2)n1 | -6.22%
48 | O=C(NCCn1ccnc1)N1CCCC1c1cccs1 (stereo not given) | -7.51%
49 | CC(C)c1cc(NC(=O)CN2CCCC(Cn3cncn3)C2)on1 (stereo not given) | 14%
50 | CN1CC(C(=O)NCc2cccnc2-n2cccn2)CC1=O (stereo not given) | -6.18%
51 | CCc1nn(C)c(CC)c1CNC(=O)Nc1cccc([S+](C)[O-])c1 (stereo not given) | -1.01%
52 | CCc1ccsc1C(=O)N1CCN(CCN2C(=O)CCC2=O)CC1 | -3.82%
53 | CC(C)(NS(C)(=O)=O)c1nc(-c2ccncc2)no1 | 12.9%
54 | CS(=O)(=O)c1cccc(C(N)c2ccccc2)c1 (stereo not given) | -19.3%

Row | Compound | cytotoxicity at 10 µM
55 | CC(C)S(=O)(=O)CCN1CCN(C(C#N)c2ccccc2)CC1 (stereo not given) | 0.401%
56 | CO[C@@H]1CO[C@@]2(CCCN(C(=O)C3CC=CC3)C2)C1 | -105%
57 | COc1ccc(Oc2cccnc2)cc1CN1CCCC1 | 2.67%
58 | CN(C)c1nccc(C2CCCN2S(=O)(=O)c2cn(C)cn2)n1 (stereo not given) | -20.2%
59 | CC(=O)N1CCC(C)(c2cc(C(=O)NCC(C)(C)C)nc(C)n2)CC1 | 6.93%
60 | COc1ncc(CN2CCC3(CCCN(CC4CCC4)C3)C2)cn1 (stereo not given) | -1.95%
61 | CS(=O)(=O)N1CCN(C(=O)c2cccc(Cl)c2)CC2(CNC(=O)C2)C1 (stereo not given) | 6.86%
62 | Cn1cc(Cl)cc1C(=O)N1CCC2(CCCN(CC3CCC3)C2=O)C1 (stereo not given) | 0.407%
63 | O=C1NCCN1C1CCN(CCOc2cccc3ccccc23)CC1 | -5.72%
64 | COCCC1(C(=O)O)CCCN(C(=O)c2cnc3c(c2)CCCC3)C1 (stereo not given) | -44.5%
65 | Cc1cc(CC(=O)NCC(O)COc2ccc(F)c(F)c2)n[nH]1 (stereo not given) | -7.66%
66 | CS(=O)(=O)CCn1ccc(NC(=O)Cc2ccccc2Cl)n1 | 13.6%
67 | CCn1cc(CN2CCCn3nc(CNC(=O)N(C)C)cc3C2)cn1 | 6.99%
68 | N#Cc1ccc(N2CCC3(CCC(=O)N3Cc3cccnc3)CC2)nc1 | -112%
69 | Cn1cnc2c1CCN(Cc1csc(-c3ccsc3)n1)C2 | -8.78%
70 | CC(C)CNC[C@H]1COCc2nc3cccnc3n21 | -4.48%
71 | Cc1nc2c(C)cccc2cc1C(=O)N1CCC2(CCN(C)CC2)C1 | -4.39%
72 | Cc1ccc(C(=O)N2CCC3(CC(N(C)c4ccncn4)C3)C2)cn1 (stereo not given) | -6.11%
73 | COc1c(CNCCNC(=O)c2ccccc2F)c(C)nn1C | -0.644%
74 | Cc1ccc(Cl)cc1-n1nnnc1C1(N2CCCC2)CCCC1 | 1.18%
75 | Fc1ccccc1Cn1c(C2CCNCC2)cc2cccnc21 | 1.25%
76 | CN(c1ccncn1)C1CC2(CCN(C(=O)CCc3cccs3)C2)C1 (stereo not given) | -1.34%
77 | CCOc1ncnc2c1CCN(C(=O)NCc1cccnc1)CC2 | -127%
78 | Cc1ncsc1C(=O)NCCNC(=O)OC(C)(C)C | 4.73%
79 | Cn1c(CCN2CCN(c3ccc(O)cc3)CC2)nc2ccccc21 | -37.5%
80 | CCCN1CCN(C(=O)c2ccc(Cl)cn2)[C@H]2CS(=O)(=O)C[C@H]21 | -4.15%

From ChEMBL document CHEMBL4513216, “Probing the Open Global Health Chemical Diversity Library for Multistage-Active Starting Points for Next-Generation Antimalarials” (ACS Infect Dis, 2020)
